Test results as given in ChEMBL document CHEMBL1649215, “In vitro activities of trioxaquines against Schistosoma mansoni” (2009).
Activity calls are given as the source filed them. The rule behind the calls is not given here.

Assays:
Schistosoma mansoni [1] = experiment: Antiparasitic activity against Schistosoma mansoni adult worm assessed as reduction of body contractility and movement at 50 ug/ml; type: functional, organism-based
Outline: (§1)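 Brazilian S. mansoni maintained in Swiss OF1 mice. Schistosomula recovered 21 days after percutaneous infection with 400 cercariae, and adults 49 days after 120 cercariae. Final concentration was 5 µg/ml for larvae and 50 µg/ml for adults, in RPMI/Tween 80/DMSO (1,000/0.95/3.8). Survival was followed over time and compared by pairwise log-rank tests (α = 1%).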

Schistosoma mansoni [2] = experiment: Antiparasitic activity against Schistosoma mansoni adult worm assessed as reduction of body contractility and movement at 50 ug/ml
Schistosoma mansoni [3] = experiment: Antiparasitic activity against Schistosoma mansoni larva assessed as reduction of body contractility and movement at 5 ug/ml
Schistosoma mansoni [4] = experiment: Antiparasitic activity against Schistosoma mansoni assessed as parasite death at 5 ug/ml; type: functional
Outline: (§2)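 Schistosomula (day 21) and adults (day 49) were taken from percutaneously infected Swiss OF1 mice. Compounds were serially diluted in DMSO, with the last step into RPMI containing Tween 80, and worms were exposed across a concentration and time range. Survival was recorded and groups compared by pairwise log-rank tests (α = 1%).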

Schistosoma mansoni [5] = experiment: Antiparasitic activity against Schistosoma mansoni assessed as parasite death at 10 ug/ml; type: functional; outline: as §2
Schistosoma mansoni [6] = experiment: Antiparasitic activity against Schistosoma mansoni larva assessed as reduction of body contractility and movement at 5 ug/ml; type: functional, organism-based; outline: as §1
Schistosoma mansoni [7] = experiment: Antiparasitic activity against Schistosoma mansoni adult worm assessed as reduction of body contractility and movement at 50 ug/ml within 7 hrs
Schistosoma mansoni [8] = experiment: Antiparasitic activity against Schistosoma mansoni larva assessed as reduction of body contractility and movement at 5 ug/ml within 7 hrs; type: functional, organism-based; outline: as §1
Schistosoma mansoni [9] = experiment: Antiparasitic activity against Schistosoma mansoni assessed as parasite death at 300 ug/ml; type: functional; outline: as §2
Schistosoma mansoni [10] = experiment: Antiparasitic activity against Schistosoma mansoni assessed as parasite death at 100 ug/ml; type: functional; outline: as §2

SMILES | Activity (Schistosoma mansoni [1]) | Activity (Schistosoma mansoni [2]) | Activity (Schistosoma mansoni [3]) | Activity (Schistosoma mansoni [4]) [%] | Activity (Schistosoma mansoni [5]) [%] | Activity (Schistosoma mansoni [6]) | Activity (Schistosoma mansoni [7]) | Activity (Schistosoma mansoni [8]) | Activity (Schistosoma mansoni [9]) [%] | Activity (Schistosoma mansoni [10]) [%]
O=C(C1CCCCC1)N1CC(=O)N2CCc3ccccc3C2C1 (stereo unspecified) [PRAZIQUANTEL] | Active | Active | Active | 100 | 100 | Active | – | – | – | –
CC1(C)COC2(CCC(N[C@H]3CC[C@H](Nc4ccnc5cc(C(F)(F)F)ccc45)CC3)CC2)OO1 (stereo partly specified) | Active | Active | Active | – | – | Active | Active | – | – | –
Clc1ccc2c(NCCN3CCC4(CC3)OCC3(CCCC3)OO4)ccnc2c1 | Active | Active | Active | – | – | Active | Active | Active | – | –
Clc1ccc2c(N[C@H]3CC[C@H](NC4CCC5(CC4)OCC4(CCCC4)OO5)CC3)ccnc2c1 (stereo partly specified) | Active | Active | Active | 100 | 100 | Active | Active | Active | 100 | 100
CN(C1CCC2(CC1)OCC(C)(C)OO2)[C@H]1CC[C@H](Nc2ccnc3cc(Cl)ccc23)CC1 (stereo partly specified) | Active | Active | Active | – | – | Active | inactive | inactive | – | –
C[C@H]1[C@H](OC(=O)CCC(=O)O)O[C@@H]2O[C@@]3(C)CC[C@H]4[C@H](C)CC[C@@H]1[C@@]24OO3 [ARTESUNATE] | – | – | – | – | – | – | – | – | 100 | –
Clc1ccc2c(NCCN3CCC4(CC3)OCC3(CCCCC3)OO4)ccnc2c1 | Active | Active | Active | – | – | Active | Active | – | – | –
CO[C@H]1O[C@@H]2O[C@@]3(C)CC[C@H]4[C@H](C)CC[C@@H]([C@H]1C)[C@@]24OO3 [ARTEMETHER] | – | – | – | – | – | – | – | – | 100 | –
CC1(C)COC2(CCC(N[C@H]3CC[C@H](Nc4ccnc5cc(Cl)ccc45)CC3)CC2)OO1 (stereo partly specified) | Active | Active | Active | – | – | Active | Active | Active | – | –
